Screening results as filed in PubChem.
Only some compounds are listed: those with a hit (about 9.5% of all), similar ones and a draw of the others.
M1 ag = M1 muscarinic receptor agonists, primary screen, CHO-M1 cells, Fluo-4 calcium, agonist mode | Muscarinic acetylcholine receptor M1 | Fluo-4 calcium fluorescence; stronger effect = higher value | B-score at 10 µM | hit rate 3% among 64,000 | AID 626, 2007;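 active = fluorescence rise, raw or as B-score row- and column-corrected plate score, outside the 99.7% band of its plate's samples, either direction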
Htt clearance = clearance of mutant huntingtin inclusions, primary screen, imaging, HeLa Exon1htt(103Q)mCFP, confocal imaging | aggregate imaging; zero = plate's median compound well | inhibition, % at 1.5 µM | hit rate 0.42% among 47,000 | AID 853, 2007;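 active = inhibition of aggregate fluorescence above about 70%, also judged a hit by eye on the cell image, limit read from the data, passing the limit was not always enough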;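 note: cells exposed to compound for three days before fixation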
M1 antagonist = antagonists of rat M1 muscarinic receptor | Muscarinic acetylcholine receptor M1 (Rattus norvegicus), P08482 | CHO-M1 cells, Fluo-4 calcium, ACh EC80 antagonist mode; stronger effect = lower value | B-score at 10 µM | hit rate 3.4% among 64,000 | AID 628, 2007;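 active = calcium fluorescence response, raw or row-and-column corrected B-score, differing from the plate sample mean either way at a set confidence level, mostly lower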
D1 mod = D1 CRE-luciferase signal change, two-sided – cell-based, HEK293 D1, dopamine EC30, D1 allosteric modulator project, primary screen; D(1A) dopamine receptor (Homo sapiens), P21728; dopamine EC30 potentiation; actives deviate in either direction; B-score at 10 µM; hit rate 5.9% among 58,000;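 active = luminescence count or its row- and column-corrected plate score outside the 99.7% band of the plate's sample wells, on either side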
Target sequence (P21728 whole entry, looked up): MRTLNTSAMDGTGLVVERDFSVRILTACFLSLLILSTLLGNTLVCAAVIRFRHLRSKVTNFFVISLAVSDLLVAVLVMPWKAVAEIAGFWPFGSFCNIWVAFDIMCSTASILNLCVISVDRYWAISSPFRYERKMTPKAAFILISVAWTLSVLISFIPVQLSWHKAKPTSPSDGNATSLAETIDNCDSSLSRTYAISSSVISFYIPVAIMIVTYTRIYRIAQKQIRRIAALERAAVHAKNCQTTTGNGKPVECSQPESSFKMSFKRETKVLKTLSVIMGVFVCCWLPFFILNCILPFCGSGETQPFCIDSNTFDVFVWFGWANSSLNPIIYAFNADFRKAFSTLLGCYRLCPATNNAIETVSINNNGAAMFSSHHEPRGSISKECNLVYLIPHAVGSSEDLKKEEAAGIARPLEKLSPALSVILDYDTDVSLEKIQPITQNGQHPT
Jurkat tox 60K = cytotoxicity toward Jurkat T cells, primary screen, cytotoxicity control, cell-based, Jurkat E6.1, 60K MLSMR library; inhibition, % at 4 µM; hit rate 1.2% among 56,000; AID 463, 2006; Jurkat E6.1 viability, ATP luminescence, 48 h;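 active = inhibition above the mean inhibition of all tested compounds plus 3 SD, cut at about 28% in these data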
HEK293 NFkB inh = inhibitors of PMA/ionomycin-induced NF-kB reporter, primary screen, antigen receptor NF-kB inhibitor project, cell-based, HEK-293 luciferase reporter, luminescence. hit rate 0.21% among 62,000. AID 465, 2006. inhibition, % at 3 µM. HEK-293 NF-kB luciferase reporter;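 active = inhibition above the mean of all tested compounds plus 3 SD, cut at about 40% in these data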
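Reagent: PMA plus ionomycin mix as NF-kB-activating stimulus. Assay system: NF-kB luciferase reporter HEK-293 cells. Technique: luminescence from luciferase substrate reagent. Incubation: 1 h compound pre-incubation, 16 h PMA/ionomycin at 37 °C. Benchmarks: DMSO only as uninhibited control, 10 µM reference inhibitor as full inhibition. Repeats: tested once.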
M1 antag conf = rat M1 muscarinic receptor antagonists, confirmation, CHO cells, Fluo-4 calcium, duplicate; shares compounds with M1 antagonist; ACh EC80 antagonism; stronger effect = lower value; calcium response (max-min fluorescence) at 10 µM; hit rate 43% among 1,700;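 active = calcium response below the same-plate mean of wells given acetylcholine alone at its 80%-effect dose, minus 3 SD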
mGluR4 antag = human mGluR4 response to M1 antagonist hits, M1 allosteric modulator project, cell-based, antagonist mode, secondary assay 1; shares compounds with M1 antagonist; CHO-mGluR4 calcium flux, Fluo-4 fluorescence, glutamate EC80; stronger effect = lower value; fluorescence response (max-min) at 10 µM; hit rate 0.9% among 1,700; AID 678, 2007;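 active = fluorescence response below the plate's average for near-maximal glutamate wells, less 3 SD of those wells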;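 note: raw unnormalized fluorescence span taken in the window right after glutamate addition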
Of the large screens only hits and unclear results are named; the others gave an inactive call (follow-up assays come after a bar, where shown).

COc1ccc(-n2c(Cn3c(=O)sc4ccccc43)nnc2SCC(=O)N2CCOCC2)cc1	none
CN1/C(=C\C(=O)c2cccs2)Sc2ccccc21	M1 antagonist -6.5, D1 mod -4.8 (no result: Htt clearance) | M1 antag conf inactive | mGluR4 antag inactive
Cc1[nH]nc2c1C(c1ccoc1)C(C#N)=C(N)O2 (stereo unspecified)	none
Cn1c(=Nc2ccc(N3CCOCC3)cc2)ccc2ccccc21	M1 antagonist -10.5 (no result: Htt clearance) | M1 antag conf 289 | mGluR4 antag inactive
CN1CCCC(OC(=O)c2cc(Br)ccc2Cl)C1 (stereo unspecified)	M1 antagonist -6.6 (no result: Htt clearance) | M1 antag conf 412 | mGluR4 antag inactive
CN(c1ccccc1)c1nc(-n2ccnc2)nc(-n2ccnc2)n1	none (no result: Htt clearance)
NC(=O)c1oc2ccccc2c1NC(=O)C1CCCCC1	none (no result: Htt clearance)
COc1ccc(C2CC(=O)C(C=NCCN3CCNCC3)=C(O)C2)cc1OC (stereo unspecified)	none (no result: Htt clearance)
CCCCCCC1C(C#N)=C(N)OC2=C1C(=O)CCC2 (stereo unspecified)	M1 antagonist -2.34 | M1 antag conf 434 | mGluR4 antag inactive
COC(=O)c1c(NC(=O)CSc2nnc(Cn3nnc4ccccc43)n2C)sc(C)c1C	M1 antagonist -2.4 (no result: Htt clearance) | M1 antag conf 430 | mGluR4 antag inactive
Cc1noc(C)c1S(=O)(=O)N1CCC(C(=O)N2CCN(c3ccc(F)cc3)CC2)CC1	M1 antagonist -1.89 (no result: Htt clearance, Jurkat tox 60K) | M1 antag conf inactive | mGluR4 antag inactive
Cc1ccc(-c2nnc(N3CCN(C(=O)c4ccco4)CC3)c3ccccc23)cc1	M1 antagonist -6.9 (no result: Htt clearance) | M1 antag conf 209 | mGluR4 antag inactive
CCn1cc(C(=O)NCCCOC)c(=O)c2cc(S(=O)(=O)N(C)C)ccc21	none
Cc1ccc(N2C(=O)CSC23C(=O)Nc2ccccc23)cc1 (stereo unspecified)	M1 antagonist -3.19 (no result: Htt clearance) | M1 antag conf inactive | mGluR4 antag inactive
CC(C)CCn1c(NCCN(C)C)nc2c1c(=O)[nH]c(=O)n2C	M1 antagonist -4 | M1 antag conf inactive | mGluR4 antag inactive
Cc1c(NC(=O)CSc2nnnn2C)c(=O)n(-c2ccccc2)n1C	none (no result: M1 ag, M1 antagonist, D1 mod, Jurkat tox 60K, HEK293 NFkB inh)
COCCCn1c(SCC(=O)N2CCCC(C)C2)nnc1-c1ccco1 (stereo unspecified)	none (no result: Htt clearance)
O=C(c1ccccc1Sc1cccc2ccccc12)N1CCOCC1	none (no result: M1 ag, M1 antagonist, D1 mod, Jurkat tox 60K, HEK293 NFkB inh)
Cc1nc2sc3c(c2c(=O)o1)CCCC3	none
CCN(C(=O)c1cc2cccc(OC)c2oc1=O)C1CCCCC1	none (no result: M1 ag, M1 antagonist, D1 mod, Jurkat tox 60K, HEK293 NFkB inh)
COc1cc(C2C(C#N)=C(N)Oc3n[nH]c(C)c32)cc2c1OCO2 (stereo unspecified)	M1 antagonist -4.78 (no result: Htt clearance) | M1 antag conf inactive | mGluR4 antag inactive
CC(=O)c1ccccc1NS(=O)(=O)c1c(C)nn(-c2ccccc2)c1C	M1 antagonist -3.4 (no result: Htt clearance) | M1 antag conf inactive | mGluR4 antag inactive
O=C(COC(=O)c1ccccn1)Nc1cc(Cl)ccc1Cl	none (no result: Htt clearance)
COCCn1c(SCc2cccnc2)nnc1-c1ccco1	M1 antagonist -3 | M1 antag conf inactive | mGluR4 antag inactive
O=C(CCC1CCCC1)N1CCN(C(=O)c2ccco2)CC1	Htt clearance 72, M1 antagonist -3 | M1 antag conf inactive | mGluR4 antag inactive
CCCCC(=O)NC1(C(F)(F)F)C(=O)Nc2c1c(=O)[nH]c(=O)n2Cc1ccco1 (stereo unspecified)	M1 antagonist -4.7 | M1 antag conf inactive | mGluR4 antag inactive
O=S(=O)(c1ccc(NCCc2c[nH]c3ccccc23)nc1)N1CCOCC1	none
COc1ccc2cc(CN(Cc3cccnc3)S(=O)(=O)c3ccccc3)c(=O)[nH]c2c1	M1 antagonist -2.4 | M1 antag conf inactive | mGluR4 antag inactive
CC1(C)Cc2c(sc(NC(=O)c3ccco3)c2C#N)CO1	none (no result: Htt clearance)
CCN(Cc1ccccc1)S(=O)(=O)c1nc2nc(C)c(C)c(C)n2n1	none (no result: Htt clearance)
COc1cc(NC(=O)C2CCCCC2)c(OC)cc1NC(=O)CCC(=O)NCc1ccco1	none
CCC1C(C#N)=C(N)OC2=C1C(=O)CC(C)(C)C2 (stereo unspecified)	none (no result: Htt clearance)
CCOc1ccc(NC(=O)C2CC(=O)N(c3cc(C)cc(C)c3)C2)cc1 (stereo unspecified)	M1 antagonist -2.8 | M1 antag conf inactive | mGluR4 antag inactive
CCc1cccc(NC(=O)CCSCCC(=O)Nc2cccc(CC)c2)c1	none (no result: M1 ag, M1 antagonist, D1 mod, Jurkat tox 60K, HEK293 NFkB inh)
CCOC(=O)c1sc2ncnc(NCC(c3cccs3)N(C)C)c2c1C (stereo unspecified)	M1 antagonist -3.38 (no result: Htt clearance) | M1 antag conf 496 | mGluR4 antag inactive
Cn1c(-c2ccc(F)cc2)cnc1NCc1ccc(C#N)cc1	M1 antagonist -3.4 | M1 antag conf inactive | mGluR4 antag inactive
CCCSc1nc(N)cc(=O)[nH]1	none (no result: Htt clearance)
Cc1c(C(=O)NC2CC2)oc2ccc(S(=O)(=O)N3CCCCCC3)cc12	none (no result: Htt clearance, Jurkat tox 60K)
COc1cc2[nH]c(=O)n(CCC(=O)N3CCN(c4cccc(C)c4C)CC3)c(=O)c2cc1OC	none (no result: Jurkat tox 60K)
O=C(c1oc(=O)c2ccccc2c1-c1ccccc1)N1CCN(C2CCCCC2)CC1	M1 antagonist -6.6 | M1 antag conf 349 | mGluR4 antag inactive
CCCc1cc(=O)oc2cc(C)cc(OC(=O)c3ccco3)c12	M1 antagonist -2.9 | M1 antag conf inactive | mGluR4 antag inactive
CCOc1ccc2oc(-c3ccccc3)c(C(=O)O)c2c1	none
Cn1c(=O)oc2cc(S(=O)(=O)Nc3cccc(F)c3)ccc21	none (no result: Htt clearance, D1 mod)
CCOC(=O)c1c(NC(=O)CSc2nnc(-c3ccco3)o2)sc(C(C)=O)c1C	none
Cc1cc(Cn2ccnc2)c(C)cc1Cn1ccnc1	M1 antagonist -2 (no result: Htt clearance, Jurkat tox 60K, HEK293 NFkB inh) | M1 antag conf inactive | mGluR4 antag inactive
CCOc1ccc(-c2nnc3ccc(SCc4ccc(C(=O)OC)o4)nn23)cc1	M1 antagonist -4 | M1 antag conf 520 | mGluR4 antag inactive
CCCCN(C(=O)c1ccc(Cl)cc1)C1CC2CCC(C1)N2C (stereo unspecified)	M1 antagonist -2.1 (no result: Htt clearance) | M1 antag conf 369 | mGluR4 antag inactive
